≈ marks a conversion by molar mass, not a printed value.
Tested on: not listed separately
Experiment: Apparent permeability from apical to basolateral side in human Caco2 cells at 10 uM after 2 hrs by LC-MS/MS analysis
Type: ADME, cell-based, Caco-2
Conditions: Caco-2

`CC(=O)CC(c1ccccc1)c1c(O)c2ccccc2oc1=O` (stereo not drawn) [WARFARIN] showed a Papp A→B at 2 h, 10 µM of 39.8 ×10⁻⁶ cm/s.

Target: T1, Peroxisome proliferator-activated receptor alpha (Homo sapiens) (UniProt Q07869)
T1 sequence (whole entry): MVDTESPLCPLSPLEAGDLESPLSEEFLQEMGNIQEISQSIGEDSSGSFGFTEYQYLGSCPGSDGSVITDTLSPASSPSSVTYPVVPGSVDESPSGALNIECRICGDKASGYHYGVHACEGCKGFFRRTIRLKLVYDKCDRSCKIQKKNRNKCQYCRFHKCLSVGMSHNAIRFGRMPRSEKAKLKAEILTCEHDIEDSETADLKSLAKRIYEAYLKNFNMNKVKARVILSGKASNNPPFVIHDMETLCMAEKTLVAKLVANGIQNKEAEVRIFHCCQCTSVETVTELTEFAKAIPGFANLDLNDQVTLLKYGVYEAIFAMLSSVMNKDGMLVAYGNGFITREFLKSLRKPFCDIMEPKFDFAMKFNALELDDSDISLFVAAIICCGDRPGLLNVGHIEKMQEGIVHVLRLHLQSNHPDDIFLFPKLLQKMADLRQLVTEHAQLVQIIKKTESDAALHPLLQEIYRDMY
Experiment: Transactivation of human GAL4-fused PPARalpha LBD expressed in African green monkey COS7 cells co-expressing 5Gal4 pGL3 TK Luc after overnight incubation by luciferase reporter gene assay relative to fenofibric acid
Type: cell-based
Conditions: not given
Method in brief: (§1)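 Cell-based Gal-4 transactivation assay in COS-7 cells transfected with PPARα, PPARδ or PPARγ ligand-binding domain. EC50 and Emax were derived, with Emax as maximum activation in percent of control. EC50s are means of at least two independent experiments performed in triplicate.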

First: O=C(O)CCCc1cc2cc(C(F)(F)F)ccc2n1S(=O)(=O)c1ccc(Cl)cc1
Second: O=C(O)CCCc1cc2cc(C(F)(F)F)ccc2n1S(=O)(=O)c1ccccc1Cl
The Emax of the first is lower: 45% for the first, 104% for the second.

First: Cc1cccc(S(=O)(=O)n2c(CCCC(=O)O)cc3cc(Cl)ccc32)c1
Second: Cc1ccc2c(c1)cc(CCCC(=O)O)n2S(=O)(=O)c1ccccc1
The Emax of the first is higher: 59% for the first, 46% for the second.

First: COc1ccc(S(=O)(=O)n2c(CCCC(=O)O)cc3cc(Cl)ccc32)cc1
Second: Cc1nc2cc(S(=O)(=O)n3c(CCCC(=O)O)cc4cc(Cl)ccc43)ccc2s1
The Emax of the first is higher: 26% for the first, 22% for the second.

Target: T2, Peroxisome proliferator-activated receptor delta (Homo sapiens, UniProt Q03181)
T2 sequence (Q03181 whole entry): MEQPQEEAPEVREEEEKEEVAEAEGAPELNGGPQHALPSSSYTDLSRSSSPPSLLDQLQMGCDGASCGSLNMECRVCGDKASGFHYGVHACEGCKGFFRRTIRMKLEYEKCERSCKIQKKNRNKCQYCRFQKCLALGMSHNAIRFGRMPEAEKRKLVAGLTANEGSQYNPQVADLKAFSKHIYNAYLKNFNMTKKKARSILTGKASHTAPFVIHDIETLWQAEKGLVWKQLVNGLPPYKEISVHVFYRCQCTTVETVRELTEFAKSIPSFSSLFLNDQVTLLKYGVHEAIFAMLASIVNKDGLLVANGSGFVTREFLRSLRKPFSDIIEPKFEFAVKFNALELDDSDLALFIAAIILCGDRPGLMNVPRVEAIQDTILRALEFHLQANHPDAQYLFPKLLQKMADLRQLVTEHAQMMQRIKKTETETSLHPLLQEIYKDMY
Experiment: Transactivation of human GAL4-fused PPARdelta LBD expressed in African green monkey COS7 cells co-expressing 5Gal4 pGL3 TK Luc after overnight incubation by luciferase reporter gene assay
Type: cell-based
Conditions: not given
Method in brief: as §1

`O=C(O)CCCc1cc2cc(C(F)(F)F)ccc2n1S(=O)(=O)c1ccc(Cl)cc1` and `Cc1cccc(S(=O)(=O)n2c(CCCC(=O)O)cc3cc(Cl)ccc32)c1` are within 1.5-fold of each other in EC50: 1650 nM for the first, 1350 nM for the second.

Going from `Cc1ccc2c(c1)cc(CCCC(=O)O)n2S(=O)(=O)c1ccccc1` to `Cc1nc2cc(S(=O)(=O)n3c(CCCC(=O)O)cc4cc(Cl)ccc43)ccc2s1`, the EC50 falls from greater than 5000 nM to 1100 nM. The second is the more potent here.

Tested on: not listed separately
Experiment: Apparent permeability from basolateral to apical side in human Caco2 cells at 10 uM after 2 hrs by LC-MS/MS analysis
Type: ADME, cell-based, Caco-2
Conditions: caco-2, 2 h, 10 µM

In the case of `CC(=O)CC(c1ccccc1)c1c(O)c2ccccc2oc1=O` (stereo not drawn) [WARFARIN], the Papp is reported as 0.7 ×10⁻⁶ cm/s.

Target: T3, Peroxisome proliferator-activated receptor delta (Homo sapiens) (UniProt Q03181)
T3 sequence (whole entry): T2 sequence (Q03181 whole entry)
Experiment: Transactivation of human GAL4-fused PPARdelta LBD expressed in African green monkey COS7 cells co-expressing 5Gal4 pGL3 TK Luc after overnight incubation by luciferase reporter gene assay relative to GW501516
Type: cell-based
Conditions: not given
Method in brief: as §1

Compared with `O=C(O)CCCc1cc2cc(C(F)(F)F)ccc2n1S(=O)(=O)c1ccc(Cl)cc1`, `O=C(O)CCCc1cc2cc(C(F)(F)F)ccc2n1S(=O)(=O)c1ccccc1Cl` is lower in Emax: 38% for the first, less than 20% for the second.

Going from `Cc1cccc(S(=O)(=O)n2c(CCCC(=O)O)cc3cc(Cl)ccc32)c1` to `Cc1ccc2c(c1)cc(CCCC(=O)O)n2S(=O)(=O)c1ccccc1`, the Emax rises from 42% to 45%.

Going from `COc1ccc(S(=O)(=O)n2c(CCCC(=O)O)cc3cc(Cl)ccc32)cc1` to `Cc1nc2cc(S(=O)(=O)n3c(CCCC(=O)O)cc4cc(Cl)ccc43)ccc2s1`, the Emax rises from less than 20% to 20%.

Target: T4, Peroxisome proliferator-activated receptor alpha (Homo sapiens, UniProt Q07869)
T4 sequence (Q07869 whole entry): T1 sequence (whole entry)
Experiment: Transactivation of human GAL4-fused PPARalpha LBD expressed in African green monkey COS7 cells co-expressing 5Gal4 pGL3 TK Luc after overnight incubation by luciferase reporter gene assay
Type: cell-based
Conditions: not given
Method in brief: as §1

Going from `O=C(O)CCCc1cc2cc(C(F)(F)F)ccc2n1S(=O)(=O)c1ccc(Cl)cc1` to `O=C(O)CCCc1cc2cc(C(F)(F)F)ccc2n1S(=O)(=O)c1ccccc1Cl`, the EC50 rises from 2820 nM to greater than 5000 nM.

`Cc1cccc(S(=O)(=O)n2c(CCCC(=O)O)cc3cc(Cl)ccc32)c1` and `Cc1ccc2c(c1)cc(CCCC(=O)O)n2S(=O)(=O)c1ccccc1` are within 1.5-fold of each other in EC50: 1250 nM for the first, 1300 nM for the second.

Going from `COc1ccc(S(=O)(=O)n2c(CCCC(=O)O)cc3cc(Cl)ccc32)cc1` to `Cc1nc2cc(S(=O)(=O)n3c(CCCC(=O)O)cc4cc(Cl)ccc43)ccc2s1`, the EC50 rises from 419 nM to 2360 nM (5.6-fold).

Target: T5, Peroxisome proliferator-activated receptor gamma (Homo sapiens, UniProt P37231)
T5 sequence (P37231 whole entry): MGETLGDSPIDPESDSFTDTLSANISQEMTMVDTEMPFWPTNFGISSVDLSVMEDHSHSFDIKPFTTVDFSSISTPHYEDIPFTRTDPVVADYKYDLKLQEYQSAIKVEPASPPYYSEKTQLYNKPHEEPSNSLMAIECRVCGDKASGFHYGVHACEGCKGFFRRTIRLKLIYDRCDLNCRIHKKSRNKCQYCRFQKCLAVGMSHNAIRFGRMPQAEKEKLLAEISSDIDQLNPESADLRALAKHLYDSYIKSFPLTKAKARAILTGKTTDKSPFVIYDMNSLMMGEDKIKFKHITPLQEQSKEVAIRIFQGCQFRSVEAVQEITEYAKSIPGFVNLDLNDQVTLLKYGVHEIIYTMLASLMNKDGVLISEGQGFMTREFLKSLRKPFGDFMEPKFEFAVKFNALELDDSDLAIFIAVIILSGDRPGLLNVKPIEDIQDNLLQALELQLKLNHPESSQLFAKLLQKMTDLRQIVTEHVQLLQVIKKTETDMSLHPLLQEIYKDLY
Experiment: Transactivation of human GAL4-fused PPARgamma LBD expressed in African green monkey COS7 cells co-expressing 5Gal4 pGL3 TK Luc after overnight incubation by luciferase reporter gene assay
Type: cell-based
Conditions: not given
Method in brief: as §1

Going from `O=C(O)CCCc1cc2cc(C(F)(F)F)ccc2n1S(=O)(=O)c1ccc(Cl)cc1` to `O=C(O)CCCc1cc2cc(C(F)(F)F)ccc2n1S(=O)(=O)c1ccccc1Cl`, the EC50 rises from 629 nM to greater than 5000 nM.

Compared with `Cc1cccc(S(=O)(=O)n2c(CCCC(=O)O)cc3cc(Cl)ccc32)c1`, `Cc1ccc2c(c1)cc(CCCC(=O)O)n2S(=O)(=O)c1ccccc1` is 3.8-fold higher in EC50: 75 nM for the first, 284 nM for the second. The first is the more potent here.

Compared with `COc1ccc(S(=O)(=O)n2c(CCCC(=O)O)cc3cc(Cl)ccc32)cc1`, `Cc1nc2cc(S(=O)(=O)n3c(CCCC(=O)O)cc4cc(Cl)ccc43)ccc2s1` is 2.4-fold higher in EC50: 72 nM for the first, 175 nM for the second. The first is the more potent here.

Tested on: not listed separately
Experiment: Aqueous solubility in fasted state simulated intestinal fluid
Type: physicochemical
Conditions: not given

For `CC(=O)CC(c1ccccc1)c1c(O)c2ccccc2oc1=O` (stereo not drawn) [WARFARIN], the solubility was 56 µM (≈ 17.3 µg/mL).

Target: T6, Peroxisome proliferator-activated receptor gamma (Homo sapiens) (UniProt P37231)
T6 sequence (whole entry): T5 sequence (P37231 whole entry)
Experiment: Transactivation of human GAL4-fused PPARgamma LBD expressed in African green monkey COS7 cells co-expressing 5Gal4 pGL3 TK Luc after overnight incubation by luciferase reporter gene assay relative to rosiglitazone
Type: cell-based
Conditions: not given
Method in brief: as §1

Compared with `O=C(O)CCCc1cc2cc(C(F)(F)F)ccc2n1S(=O)(=O)c1ccc(Cl)cc1`, `O=C(O)CCCc1cc2cc(C(F)(F)F)ccc2n1S(=O)(=O)c1ccccc1Cl` is higher in Emax: 36% for the first, 45% for the second.

Compared with `Cc1cccc(S(=O)(=O)n2c(CCCC(=O)O)cc3cc(Cl)ccc32)c1`, `Cc1ccc2c(c1)cc(CCCC(=O)O)n2S(=O)(=O)c1ccccc1` is lower in Emax: 46% for the first, 38% for the second.

Going from `COc1ccc(S(=O)(=O)n2c(CCCC(=O)O)cc3cc(Cl)ccc32)cc1` to `Cc1nc2cc(S(=O)(=O)n3c(CCCC(=O)O)cc4cc(Cl)ccc43)ccc2s1`, the Emax rises from 25% to 39%.

Tested on: not listed separately
Experiment: Efflux ratio of apparent permeability in human Caco2 cells at 10 uM after 2 hrs by LC-MS/MS analysis
Type: ADME, cell-based, Caco-2
Conditions: Caco-2

Work on `CC(=O)CC(c1ccccc1)c1c(O)c2ccccc2oc1=O` (stereo not drawn) [WARFARIN] yielded an efflux ratio at 2 h, 10 µM of 0.02.

— ChEMBL document CHEMBL4020830, “Design, Synthesis, and Evaluation of a Novel Series of Indole Sulfonamide Peroxisome Proliferator Activated Receptor (PPAR) α/γ/δ Triple Activators: Discovery of Lanifibranor, a New Antifibrotic Clinical Candidate” (J Med Chem, 2018)
